Among the data in PubChem BioAssay AID623921 (The Scripps Research Institute Molecular Screening Center, 2012) are remaining enzyme activity values, retold here.

Values joined by “and” are separate entries in the source; they are usually repeats but may differ in a detail not shown here. Identical values can stand only once. Active and inactive are the calls of the source.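 The calls were made as follows: active = remaining nuclease activity at or below 52% of the solvent-only control; inactive = the rest.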

This assay deals with RecBCD enzyme subunit RecC (Escherichia coli (strain K12)) + RecBCD enzyme subunit RecB (Escherichia coli (strain K12)) (UniProt P07648+P08394). Description: RecBCD dsDNA exonuclease activity remaining – biochemical, radioactivity readout, 100 µM single dose, counter-screen for AddAB inhibitor project, late-stage follow-up (AID 623921). The conditions noted are these: purified RecBCD, [3H] dsDNA nuclease, TCA-soluble radioactivity; at 100 µM; active compounds read low. An outline of the steps: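 System: purified E. coli RecBCD helicase-nuclease enzyme; Input: RecBCD enzyme at 4.5 nM; Compound: single nominal 100 µM compound dose, 5% DMSO final; Incubation: enzyme-compound mix on ice, 20 min reaction at 37 °C; Detection: scintillation counting of acid-soluble tritium after TCA precipitation; Evaluation: nuclease activity % versus DMSO reactions; Replication: triplicate.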
Sequence of RecBCD enzyme subunit RecC (Escherichia coli (strain K12)) + RecBCD enzyme subunit RecB (Escherichia coli (strain K12)) (P07648 whole entry, looked up): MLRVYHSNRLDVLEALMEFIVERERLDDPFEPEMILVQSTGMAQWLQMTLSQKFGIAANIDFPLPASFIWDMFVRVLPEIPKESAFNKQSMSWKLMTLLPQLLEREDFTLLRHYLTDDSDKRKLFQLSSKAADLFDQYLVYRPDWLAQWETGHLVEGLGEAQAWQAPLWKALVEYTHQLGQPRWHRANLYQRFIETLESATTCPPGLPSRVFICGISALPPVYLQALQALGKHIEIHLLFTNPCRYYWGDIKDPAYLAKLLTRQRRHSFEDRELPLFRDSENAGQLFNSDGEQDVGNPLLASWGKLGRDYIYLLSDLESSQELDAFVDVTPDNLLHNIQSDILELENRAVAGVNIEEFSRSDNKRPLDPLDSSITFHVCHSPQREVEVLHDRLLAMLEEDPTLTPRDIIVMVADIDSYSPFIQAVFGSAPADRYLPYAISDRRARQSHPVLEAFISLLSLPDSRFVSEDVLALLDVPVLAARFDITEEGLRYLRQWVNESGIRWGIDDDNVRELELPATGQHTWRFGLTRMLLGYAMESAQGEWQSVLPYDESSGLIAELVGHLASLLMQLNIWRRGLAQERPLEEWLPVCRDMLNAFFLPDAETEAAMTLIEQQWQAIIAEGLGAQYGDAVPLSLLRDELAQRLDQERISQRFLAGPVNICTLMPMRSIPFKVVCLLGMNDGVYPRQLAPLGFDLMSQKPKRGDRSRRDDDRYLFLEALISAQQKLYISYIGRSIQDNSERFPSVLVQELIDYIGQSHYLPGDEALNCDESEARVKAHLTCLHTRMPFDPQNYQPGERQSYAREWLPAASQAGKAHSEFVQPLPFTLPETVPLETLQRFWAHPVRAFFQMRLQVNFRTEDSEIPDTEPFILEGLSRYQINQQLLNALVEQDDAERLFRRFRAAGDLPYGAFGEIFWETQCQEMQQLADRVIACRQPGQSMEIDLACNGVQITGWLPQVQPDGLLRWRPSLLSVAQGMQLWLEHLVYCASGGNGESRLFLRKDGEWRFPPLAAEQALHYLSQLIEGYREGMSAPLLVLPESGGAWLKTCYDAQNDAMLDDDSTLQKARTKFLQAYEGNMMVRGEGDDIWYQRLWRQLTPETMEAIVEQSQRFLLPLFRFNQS
Sequence of RecBCD enzyme subunit RecC (Escherichia coli (strain K12)) + RecBCD enzyme subunit RecB (Escherichia coli (strain K12)) (P08394 whole entry, looked up): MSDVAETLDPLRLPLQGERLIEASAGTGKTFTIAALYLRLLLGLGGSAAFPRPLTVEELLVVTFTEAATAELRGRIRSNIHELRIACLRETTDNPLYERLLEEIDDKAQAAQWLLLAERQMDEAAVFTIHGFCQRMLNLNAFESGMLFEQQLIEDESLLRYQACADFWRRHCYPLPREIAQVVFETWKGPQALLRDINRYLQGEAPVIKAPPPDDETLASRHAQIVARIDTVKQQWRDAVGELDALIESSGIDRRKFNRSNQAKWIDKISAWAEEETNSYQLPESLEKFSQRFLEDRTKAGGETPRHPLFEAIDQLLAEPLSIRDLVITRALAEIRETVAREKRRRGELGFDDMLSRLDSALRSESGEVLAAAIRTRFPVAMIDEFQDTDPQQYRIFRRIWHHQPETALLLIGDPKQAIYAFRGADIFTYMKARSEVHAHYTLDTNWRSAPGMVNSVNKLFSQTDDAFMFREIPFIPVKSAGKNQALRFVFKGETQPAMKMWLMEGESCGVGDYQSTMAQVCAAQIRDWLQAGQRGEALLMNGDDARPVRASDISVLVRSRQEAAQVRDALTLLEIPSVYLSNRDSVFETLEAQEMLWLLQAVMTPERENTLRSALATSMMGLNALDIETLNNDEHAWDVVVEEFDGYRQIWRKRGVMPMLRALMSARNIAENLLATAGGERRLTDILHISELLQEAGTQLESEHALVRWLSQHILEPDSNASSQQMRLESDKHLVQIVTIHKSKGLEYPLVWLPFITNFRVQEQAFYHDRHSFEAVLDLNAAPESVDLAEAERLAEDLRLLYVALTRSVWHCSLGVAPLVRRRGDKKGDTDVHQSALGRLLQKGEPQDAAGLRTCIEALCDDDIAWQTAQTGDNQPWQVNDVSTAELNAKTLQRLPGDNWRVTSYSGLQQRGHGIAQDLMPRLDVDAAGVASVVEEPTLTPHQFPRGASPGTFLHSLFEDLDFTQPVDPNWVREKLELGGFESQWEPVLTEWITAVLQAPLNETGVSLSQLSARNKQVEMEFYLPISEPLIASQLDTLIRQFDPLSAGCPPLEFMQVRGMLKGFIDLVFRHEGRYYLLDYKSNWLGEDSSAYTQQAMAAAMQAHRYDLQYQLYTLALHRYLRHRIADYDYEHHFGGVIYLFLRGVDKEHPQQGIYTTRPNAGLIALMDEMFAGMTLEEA
For orientation: The purpose of a counterscreen is to sort out artefacts and off-target activity.
Take `CC1CCc2c(sc(NC(=O)c3ccc([N+](=O)[O-])o3)c2N)C1` (stereo not drawn): the remaining enzyme activity is 110% (inactive). As for `CC1(C)Cc2c(sc(NC(=O)c3ccco3)c2C#N)CO1`, the remaining enzyme activity was 90% (inactive). The same measure for `CCn1cc(C(=O)O)c(=O)c2cnc(N3CCN(C(=S)Nc4ccccc4)CC3)nc21`: 23%; for `CCn1cc(C(=O)O)c(=O)c2cnc(N3CCN(C(=O)Nc4ccccc4)CC3)nc21`: 83% (inactive).

With `N#Cc1c(NC(=O)c2ccccc2C(=O)O)sc2c1CCCC2`, the remaining enzyme activity was 110% (inactive). In the case of `N#Cc1c(NC(=O)C2CC=CCC2C(=O)O)sc2c1CCC2` (stereo not drawn), the remaining enzyme activity is 77% (inactive). `CCn1cc(C(=O)O)c(=O)c2cnc(N3CCN(C(=S)NC(=O)c4ccco4)CC3)nc21`: the remaining enzyme activity was 84% (inactive). The same measure for `CCn1cc(C(=O)O)c(=O)c2cnc(N3CCN(C(=S)NC(C)c4ccccc4)CC3)nc21` (stereo not drawn): 1%. As for `CSc1ncc(Cl)c(C(=O)Nc2sc3c(c2C#N)CCC(C)C3)n1` (stereo not drawn), the remaining enzyme activity is 88% (inactive). The same measure for `NC(=O)c1c(NC(=O)c2cnccn2)sc2c1CCCC2`: 85% (inactive); for `CCn1cc(C(=O)O)c(=O)c2cnc(N3CCN(C(=S)Nc4ccccc4F)CC3)nc21`: 31%; for `CCn1cc(C(=O)O)c(=O)c2cnc(N3CCN(C(=S)Nc4cccc(C(F)(F)F)c4)CC3)nc21`: -2%.

Consider `COC(=O)c1c(-c2cccc(C)c2)csc1NC(=O)c1cnccn1`, for which the remaining enzyme activity is 88% (inactive).

Consider `Cc1ccc(C(=O)Nc2sc3c(c2C#N)CCC3)o1`, for which the remaining enzyme activity is 84% (inactive). With `N#Cc1c(NC(=O)c2cnccn2)sc2c1CCCC2`, the remaining enzyme activity was 21% and 30%.

Take `N#Cc1c(NC(=O)c2cc(-c3ccccc3)on2)sc2c1CCCC2`: the remaining enzyme activity is 34%. Then `CCn1cc(C(=O)O)c(=O)c2cnc(N3CCNCC3)nc21`, with 110% (inactive); and `CCn1cc(C(=O)O)c(=O)c2cnc(N3CCN(C(=S)Nc4ccccc4Cl)CC3)nc21`, with 28%. The same measure for `CCn1cc(C(=O)O)c(=O)c2cc(F)c(N3CCN(C(=S)Nc4ccccc4C(F)(F)F)CC3)cc21`: 45%; for `N#Cc1c(NC(=O)c2cnccn2)sc2c1CCCCCC2`: 71% (inactive). Then `N#Cc1c(NC(=O)c2cccc(F)c2)sc2c1CCCC2`, with 110% (inactive); and `CC1CCc2c(sc(NC(=O)c3cccs3)c2C#N)C1` (stereo not drawn), with 89% (inactive). Take `CCn1cc(C(=O)O)c(=O)c2cnc(N3CCN(C(=S)Nc4ccc(F)cc4)CC3)nc21`: the remaining enzyme activity is 19%. Then `Cn1nccc1C(=O)Nc1sc2c(c1C#N)CCCC2`, with 71% (inactive); and `CCn1cc(C(=O)O)c(=O)c2cnc(N3CCN(C(=S)NC4CC5CCC4C5)CC3)nc21` (stereo not drawn), with 1%. Then `CCn1cc(C(=O)O)c(=O)c2cnc(N3CCN(C(=S)Nc4ccc(Cl)cc4)CC3)nc21`, with -1%; and `CSc1ncc(Cl)c(C(=O)Nc2sc3c(c2C(=O)NC2CCS(=O)(=O)C2)CCC(C)C3)n1` (stereo not drawn), with 76% (inactive); and `CCn1cc(C(=O)O)c(=O)c2cnc(N3CCN(C(=S)Nc4ccccc4C(F)(F)F)CC3)nc21`, with 30%. Regarding `CCC(C)(C)C1CCc2c(sc(NC(=O)c3cnccn3)c2C#N)C1` (stereo not drawn), the remaining enzyme activity is 85% (inactive). As for `CNC(=O)c1c(NC(=O)c2nc(SCc3ccccc3)ncc2Cl)sc2c1CCCC2`, the remaining enzyme activity was 26%. Then `CC1CCc2c(sc(NC(=O)c3cnccn3)c2C#N)C1` (stereo not drawn), with 83% (inactive); and `Nc1c(NC(=O)c2ccc([N+](=O)[O-])o2)sc2c1CCCC2`, with 98% (inactive); and `CCn1cc(C(=O)O)c(=O)c2cnc(N3CCN(C(=S)NCc4ccccc4)CC3)nc21`, with 7%.

In the case of `COC(=O)c1c(NC(=O)c2cnccn2)sc2c1CCCC2`, the remaining enzyme activity is 78% (inactive). For `CCn1cc(C(=O)O)c(=O)c2cnc(N3CCN(C(=S)Nc4ccccc4OC)CC3)nc21`, the remaining enzyme activity is 26%. Then `N#Cc1c(NC(=O)c2ccco2)sc2c1CCC2`, with 41%.

Turning to `CCn1cc(C(=O)O)c(=O)c2cnc(N3CCN(C(=S)Nc4ccccc4C)CC3)nc21`, the remaining enzyme activity was 40%. Consider `CCn1cc(C(=O)O)c(=O)c2cnc(N3CCN(C(=S)NC(=O)c4cccc(C)c4)CC3)nc21`, for which the remaining enzyme activity is 11%. As for `Cc1sc(NC(=O)c2ccc(Br)o2)c(C#N)c1C`, the remaining enzyme activity is 51%. Regarding `CCn1cc(C(=O)O)c(=O)c2cnc(N3CCN(C(=S)Nc4ccc5c(c4)OCCO5)CC3)nc21`, the remaining enzyme activity is 34%. The same measure for `Cc1sc(NC(=O)c2cnccn2)c(C(=O)OC(C)C)c1-c1ccccc1`: 44%. Then `CCn1cc(C(=O)O)c(=O)c2cnc(N3CCN(C(=S)NC(=O)c4ccccc4Cl)CC3)nc21`, with 58% (inactive); and `CCn1cc(C(=O)O)c(=O)c2cc(F)c(N3CCN(C(=S)Nc4cccc(C(F)(F)F)c4)CC3)cc21`, with 12%; and `CC1CCc2c(sc(NC(=O)c3ccc([N+](=O)[O-])o3)c2C#N)C1` (stereo not drawn), with 110% (inactive). Consider `CCn1cc(C(=O)O)c(=O)c2cnc(N3CCN(C(=S)Nc4ccc5c(c4)OCO5)CC3)nc21`, for which the remaining enzyme activity was 4%. The same measure for `COC(=O)c1c(-c2ccccc2)csc1NC(=O)c1cnccn1`: 28%; for `N#Cc1c(NC(=O)c2ccc(-c3ccccc3[N+](=O)[O-])o2)sc2c1CCCC2`: 120% (inactive).

For `CCn1cc(C(=O)O)c(=O)c2cnc(N3CCN(C(=S)NC)CC3)nc21`, the remaining enzyme activity is 35%. As to `C=CCNC(=S)N1CCN(c2ncc3c(=O)c(C(=O)O)cn(CC)c3n2)CC1`, the remaining enzyme activity is 63% (inactive).

For `Cc1ccc(C(=O)Nc2sc3c(c2C#N)CCCCC3)o1`, the remaining enzyme activity is 106% (inactive). The same measure for `N#Cc1c(NC(=O)c2ccccc2)sc2c1CCC2`: 94% (inactive); for `N#Cc1c(NC(=O)c2ccc([N+](=O)[O-])o2)sc2c1CCCC2`: 110% (inactive); for `CCn1cc(C(=O)O)c(=O)c2cnc(N3CCN(C(=S)NC(=O)c4cccnc4)CC3)nc21`: 40%.
